Experiment [1] in a line: Growth inhibition of human MOLT4 cells at 10 uM after 48 hrs by sulforhodamine B assay relative to control. The experiment is classed as functional. To be noted: MOLT-4, 48 h, read-out: GI. An outline of the steps: (§1)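 NCI-60 primary screen at a single 10 µM dose. Continuous 48 h exposure, with growth or viability estimated by sulforhodamine B protein staining. Reported as percent growth inhibition of treated cells relative to untreated growth.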
A general note: The SRB assay estimates cell density from bound dye.

Another experiment relates to M14. As to the kind of experiment: Growth inhibition of human M14 cells at 10 uM after 48 hrs by sulforhodamine B assay relative to control. As to conditions: M14, 48 h, read-out: GI. The experiment is classed as functional. An outline of the steps: (§2)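 NCI-60 primary screen at a single dose of 10 µM with 48 h continuous exposure. Growth or viability read by sulforhodamine B protein staining and expressed as percent growth inhibition versus untreated cells.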

In the next experiment the test system is NCI-H522. Briefly: Growth inhibition of human NCI-H522 cells at 10 uM after 48 hrs by sulforhodamine B assay relative to control. It counts as functional. As to conditions: NCI-H522, 48 h, read-out: GI. An outline of the steps:
as §1

Another experiment concerns RPMI-8226. Briefly: Growth inhibition of human RPMI8226 cells at 10 uM after 48 hrs by sulforhodamine B assay relative to control. The experiment is classed as functional. As to conditions: RPMI-8226, 48 h, read-out: GI. Summed up:
as §1

The nature of experiment [2]: Growth inhibition of human OVCAR3 cells at 10 uM after 48 hrs by sulforhodamine B assay relative to control. The experiment is classed as functional. To be noted: OVCAR-3, 48 h, read-out: GI. Summed up: as §1
Another experiment deals with SNB-75. As to the kind of experiment: Growth inhibition of human SNB75 cells at 10 uM after 48 hrs by sulforhodamine B assay relative to control. The experiment is classed as functional. As to conditions: SNB-75, 48 h, read-out: GI. Summed up: as §1
The test system of the next experiment is Ehrlich. As to the kind of experiment: Antitumor activity against mouse EAC cells allografted in BALB mouse assessed as tumor growth inhibition at 3 mg/kg, ip for 5 days relative to control. It counts as functional. As to conditions: 120 h, route intraperitoneal, read-out: TGI. Summed up:
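Female BALB mice; Ehrlich ascites carcinoma cells, 2×10^5 cells/mouse in 0.2 ml saline, injected s.c. into the left hind leg and grown 2 wk. Daily i.p. saline (control), 3 or 6 mg/kg for 5 days. Caliper size V = 0.4×a(b)^2, taken just before the first dose and 24 h after the last. Mean ± SEM, n = 6; ANOVA with Tukey-Kramer.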

A short description of experiment [3]: Growth inhibition of human […] cells after 48 hrs by coulter counting analysis. It counts as functional. Summed up: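 NCI five-dose screen at 0.01-100 µM, diluted from DMSO stocks in buffered saline (final DMSO <1%). Cells at 6×10^4 cells/ml in RPMI 1640 with 10% FBS, in duplicate wells, at 37 °C under 5% CO2 for 48 h. Cells diluted tenfold in saline and Coulter-counted. GI50, TGI and LC50 taken from log concentration-growth inhibition curves.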

The test system of another experiment is PC-3. Briefly: Growth inhibition of human PC3 cells at 10 uM after 48 hrs by sulforhodamine B assay relative to control. The experiment is classed as functional. To be noted: PC-3, 48 h, read-out: GI. An outline of the steps: as §1
For another experiment, the system named is Mus musculus. As to the kind of experiment: Increase in GSK-3beta level in tumor of BALB mouse allografted with mouse EAC cells at 6 mg/kg, ip for 5 days by competitive ELISA relative to control. To be noted: route intraperitoneal. It counts as functional, Ehrlich. Summed up:
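Female BALB mice bearing subcutaneous EAC tumours (2×10^5 cells in left hind leg, grown 2 wk). Dosed i.p. daily for 5 days; controls received saline. Excised tumours washed in cold saline and homogenised at 10% in PBS. GSK-3β measured by competitive ELISA, samples in duplicate. Change versus untreated controls, mean ± SEM, n = 6.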
Background: In an ELISA, binding on a coated surface is turned into a signal by an enzyme label.

The next experiment relates to KM12. Briefly: Growth inhibition of human KM12 cells at 10 uM after 48 hrs by sulforhodamine B assay relative to control. The experiment is classed as functional. To be noted: KM12, 48 h, read-out: GI. An outline of the steps: as §2
Another experiment concerns NCI-H23. As to the kind of experiment: Growth inhibition of human NCI-H23 cells at 10 uM after 48 hrs by sulforhodamine B assay relative to control. It counts as functional. To be noted: NCI-H23, 48 h, read-out: GI. Summed up:
as §1

In a further experiment the test system is HL-60(TB). As to the kind of experiment: Growth inhibition of human HL-60(TB) cells at 10 uM after 48 hrs by sulforhodamine B assay relative to control. The experiment is classed as functional. As to conditions: HL-60, 48 h, read-out: GI. An outline of the steps: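 Single-dose primary screen at 10 µM across the NCI 60 panel, 48 h continuous exposure. Growth estimated by sulforhodamine B protein staining and reported as percentage growth inhibition relative to untreated control.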

A short description of experiment [4]: Growth inhibition of human OVCAR8 cells at 10 uM after 48 hrs by sulforhodamine B assay relative to control. The experiment is classed as functional. As to conditions: OVCAR-8, 48 h, read-out: GI. Summed up: as §1
Experiment [5] is described as follows: Growth inhibition of human LOXIMVI cells at 10 uM after 48 hrs by sulforhodamine B assay relative to control. The experiment is classed as functional. To be noted: LOX IMVI, read-out: GI. An outline of the steps: as §2
For another experiment, the system named is ACHN. Briefly: Growth inhibition of human ACHN cells at 10 uM after 48 hrs by sulforhodamine B assay relative to control. As to conditions: read-out: GI. The experiment is classed as functional. Summed up: as §2
The nature of experiment [6]: Growth inhibition of human PC549 cells after 48 hrs by coulter counting analysis. It counts as functional. An outline of the steps:
(§3)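 Five-dose NCI-60 follow-up, 0.01–100 µM, made from DMSO stock in buffered saline (final DMSO <1%), in duplicate wells. Cells in RPMI 1640 with 10% FBS at 6×10^4 cells/ml, 37 °C, 5% CO2, 48 h. Cells diluted tenfold in saline, Coulter-counted and corrected for dilution. GI50, TGI and LC50 taken from log concentration–percent growth curves.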

A short description of experiment [7]: Growth inhibition of human UACC257 cells at 10 uM after 48 hrs by sulforhodamine B assay relative to control. The experiment is classed as functional. To be noted: UACC-257, 48 h, read-out: GI. An outline of the steps:
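NCI-60 primary single-dose screen at 10 µM with continuous 48 h exposure. Cell viability/growth read by sulforhodamine B protein staining. Reported as percent growth inhibition relative to untreated cells.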

Experiment [8] is described as follows: Growth inhibition of human NCI-ADR-RES cells at 10 uM after 48 hrs by sulforhodamine B assay relative to control. The experiment is classed as functional. As to conditions: read-out: GI. Summed up:
as §1

Experiment [9] relates to SR. Briefly: Growth inhibition of human SR cells after 48 hrs by coulter counting analysis. The experiment is classed as functional. An outline of the steps:
as §3

The test system of a further experiment is MCF7. As to the kind of experiment: Growth inhibition of human MCF7 cells at 10 uM after 48 hrs by sulforhodamine B assay relative to control. The experiment is classed as functional. To be noted: MCF7, 48 h, read-out: GI. Summed up:
as §2

Another experiment relates to CAKI-1. As to the kind of experiment: Growth inhibition of human CAKI-1 cells at 10 uM after 48 hrs by sulforhodamine B assay relative to control. The experiment is classed as functional. As to conditions: CAKI-1, 48 h, read-out: GI. An outline of the steps: as §2
The test system of a further experiment is NCI-H460. Briefly: Growth inhibition of human NCI-H460 cells at 10 uM after 48 hrs by sulforhodamine B assay relative to control. As to conditions: NCI-H460, 48 h, read-out: GI. The experiment is classed as functional. Summed up:
as §1

A further experiment relates to SF-268. As to the kind of experiment: Growth inhibition of human SF268 cells at 10 uM after 48 hrs by sulforhodamine B assay relative to control. It counts as functional. As to conditions: SF-268, 48 h, read-out: GI. An outline of the steps:
as §1

The subject of experiment [10] is SR. Briefly: Growth inhibition of human SR cells at 10 uM after 48 hrs by sulforhodamine B assay relative to control. As to conditions: read-out: GI. The experiment is classed as functional. Summed up: as §1
In a further experiment the test system is MDA-MB-435. Briefly: Growth inhibition of human MDA-MB-435 cells at 10 uM after 48 hrs by sulforhodamine B assay relative to control. The experiment is classed as functional. To be noted: MDA-MB-435, 48 h, read-out: GI. An outline of the steps:
as §2

The GI50 is the concentration at which growth is held to half of that of the control. As to `COc1c2occc2c(OC)c2c(=O)c(CN3CCOCC3)c(/C=C/c3ccc(N(C)C)cc3)oc12`, the inhibition of growth at 10 µM stood at 88% in experiment [1]; 63% with M14; 84% in the experiment with NCI-H522; 80% in the experiment with RPMI-8226; 88% in experiment [2]; 99% in the experiment on SNB-75. Also, the inhibition of growth at 10 µM amounted to 87% in the experiment with PC-3; 73% in the experiment on KM12; 80% in the experiment on NCI-H23; 64% with HL-60(TB); 80% in experiment [4]; 65% in experiment [5]. In addition, the inhibition of growth at 10 µM is 89% in the experiment on ACHN, 76% in experiment [7] and 87% in experiment [8]. In addition, the inhibition in vivo at 3 mg/kg in the experiment on Ehrlich turned out to be 62.1%. The GI50 in [3] came out at 1680 nM; in [6], 2870 nM. Besides, the Activity with Mus musculus was determined as 197.2%.

For `C=CCc1c(O)c(C(=O)/C=C/c2ccc(Cl)cc2)c(OC)c2ccoc12`, in the experiment with SR [9], the 50% growth inhibitory concentration (GI50) came to 2770 nM.

On to `COc1c(C(=O)/C=C/c2ccc(Cl)cc2)c(O)c(Br)c2occc12`, for which the GI50 in [3] is 3120 nM; in experiment [6], 2540 nM.

As to `C=CCc1c(O)c(C(=O)/C=C/c2ccccc2)c(OC)c2ccoc12`, growth in the experiment with SR [9] was halved (GI50) at 2150 nM. This counts as single-digit micromolar.

`C=CCc1c2c(c(OC)c3ccoc13)C(=O)/C(=C/c1ccccc1OC)O2`: the inhibition of growth at 10 µM in the experiment on MCF7 was found to be 67%; in the experiment on RPMI-8226, 71%; with SNB-75, 64%; in the experiment with NCI-H23, 80%; in experiment [4] it was 61%; in experiment [5], 62%. The inhibition of growth at 10 µM with CAKI-1 turned out to be 62%; in experiment [8], 65%; in the experiment on NCI-H460, 69%. Moreover, in the experiment with SR [9], halving of growth (GI50) required 3160 nM.

For `COc1c2occc2c(OC)c2c(=O)c(CN3CCOCC3)c(/C=C/c3ccc(Cl)cc3)oc12`, the inhibition of growth at 10 µM in [1] stood at 93%; in the experiment on RPMI-8226, 60%; in [2] it was 68%; with PC-3, 72%; in the experiment on SF-268, 67%; with HL-60(TB), 60%. Moreover, the inhibition of growth at 10 µM worked out at 60% in [4], 66% with ACHN, 61% in the experiment with CAKI-1 and 88% in the experiment on NCI-H460.

With `COc1c(C(=O)/C=C/c2ccccc2)c(O)cc2occc12`, the inhibition of growth at 10 µM in experiment [1] came out at 89%; in the experiment with MCF7, 76%; in the experiment with RPMI-8226, 86%; in the experiment on SNB-75, 86%; in the experiment on SR [10], 72%; in the experiment with KM12, 64%. The inhibition of growth at 10 µM (in the experiment on MDA-MB-435; in experiment [8]) was 68% throughout. This compound also returned a GI50 in the experiment with SR [9] of 3270 nM.

In the case of `COc1ccccc1/C=C/C(=O)c1c(O)cc2occc2c1OC`, the inhibition of growth at 10 µM in experiment [1] worked out at 66%; in the experiment on MCF7, 60%; in the experiment with RPMI-8226 it was 86%; in the experiment with SR [10] it was 62%; with KM12 it was 63%; in the experiment on MDA-MB-435 it was 74%. For the same compound, the inhibition of growth at 10 µM in the experiment with NCI-H460 came to 61%.

The values are drawn from ChEMBL document CHEMBL3286372, “Design, synthesis and structure-activity relationship of novel semi-synthetic flavonoids as antiproliferative agents” (2014).
